The list is not random: actives were taken first. Their share in the collection is about 2.5%.
PRMT1 inh: PRMT1 (human) inhibition, primary screen; recombinant PRMT1, activity-based probe fluorescence polarization; AID 652257; Q99873; inhibition, % at 2.79 µM; 370,000 tested, 1.3% active;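 active = inhibition above about 21% made by adding two undisclosed values, limit read from the data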
GSTO1 inh: blocks human GSTO1 in RBBP9 counter-screen | recombinant GSTO1, activity-based probe fluorescence polarization | 300,000 tested, 1.1% active | AID 1974 | inhibition, % at 5.96 µM | P78417;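 active = inhibition above the campaign mean inhibition plus 3 SD, cut at about 35% in these data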;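 note: 0% = GSTO1-1 with DMSO and 100% = wells lacking GSTO1-1 enzyme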
Target sequence (P78417 whole entry, looked up): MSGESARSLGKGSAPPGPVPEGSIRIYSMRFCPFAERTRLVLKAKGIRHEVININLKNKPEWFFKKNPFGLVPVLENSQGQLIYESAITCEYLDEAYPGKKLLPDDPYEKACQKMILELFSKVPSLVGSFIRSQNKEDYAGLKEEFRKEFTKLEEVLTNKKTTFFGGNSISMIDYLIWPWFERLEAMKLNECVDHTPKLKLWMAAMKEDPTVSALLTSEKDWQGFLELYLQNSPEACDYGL
PAD4 inh: inhibitors of human PAD4; recombinant PAD4, RCA probe fluorescence polarization; inhibition, % at 6.36 µM; 330,000 tested, 0.41% active; AID 485272; Q9UM07;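 active = percent inhibition above a cutoff equal to the mean of all tested compounds plus 3 SD, cut at about 15% in these data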;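 note: 0% = PAD4 with RCA probe and DMSO and 100% = probe without PAD4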
Fh CTSL1 inh: blocks F. hepatica cathepsin L1 in PFM18AAP counter-screen; 300,000 tested, 0.49% active; recombinant F. hepatica cathepsin L1, Z-Leu-Arg-MCA fluorescence; AID 1906; inhibition, % at 5.96 µM;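 active = inhibition above the mean of all tested compounds plus 3 SD, set per screening campaign, cut at about 17% in these data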;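 note: 0% = plate median of test compound wells and 100% = 1 µM Z-Phe-Ala-diazomethylketone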
TDP2 inh: TDP2 (human) inhibition, absorbance primary screen | recombinant TDP2, T5PNP hydrolysis, p-nitrophenol absorbance 415 nm | inhibition, % at 12.8 µM | 370,000 tested, 0.34% active | AID 720702;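 active = inhibition above the mean of all tested compounds plus 3 SD, set per campaign, cut at about 25% in these data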;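 note: 0% = DMSO with enzyme and 100% = buffer with substrate but no TDP2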
Target sequence (O95551 whole entry, looked up): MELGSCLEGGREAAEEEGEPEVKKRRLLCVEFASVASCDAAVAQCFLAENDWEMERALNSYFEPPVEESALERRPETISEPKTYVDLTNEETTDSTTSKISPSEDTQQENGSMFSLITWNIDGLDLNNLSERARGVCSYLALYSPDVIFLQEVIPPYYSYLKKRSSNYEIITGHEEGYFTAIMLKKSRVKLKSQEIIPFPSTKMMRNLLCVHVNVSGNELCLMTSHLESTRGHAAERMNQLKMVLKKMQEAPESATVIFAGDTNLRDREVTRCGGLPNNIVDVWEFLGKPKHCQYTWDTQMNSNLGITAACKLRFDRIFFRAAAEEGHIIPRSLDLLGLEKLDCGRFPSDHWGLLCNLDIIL
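test system = human TDP2 enzyme | input = TDP2 enzyme at 120 nM final | medium = 50 mM Tris-HCl pH 7.5 with Mg2+, KCl, DTT, BSA | also added = T5PNP substrate, 5 mM | times = 2 h at 37 °C | technique = epi absorbance | benchmarks = high control without enzyme, low control DMSO plus TDP2 | replication = each compound tested once, singlicate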
Active calls of the source: *; x = no result given; ! = not active in a repeat.

SMILES	PRMT1 inh	GSTO1 inh	PAD4 inh	Fh CTSL1 inh	TDP2 inh
COC(=O)[C@]12C[C@H](CC(=O)NCCC(C)C)C(=O)N(CCC3=CCCCC3)C1=C[C@H](C(C)C)O[C@@H]2C1CC1	5	x	x	x	-9
Cc1cc(-c2ccc(N=Nc3c(S(=O)(=O)O)cc4cc(S(=O)(=O)O)cc(N)c4c3O)c(C)c2)ccc1N=Nc1c(S(=O)(=O)O)cc2cc(S(=O)(=O)O)cc(N)c2c1O	x	-76	-45	27*	x
CC(=O)c1ccccc1NC(=O)CN1C(=O)CS/C1=C\c1nc(-c2ccc(C)cc2)cs1	-1	4	-4	18*	-6
O=C1CCC(=O)N1CCC(c1ccc(F)cc1)c1ccco1 (stereo unspecified)	1	-3	3	2	8
CN(C)C(CNC(=O)c1cc(Br)ccc1Cl)c1ccco1 (stereo unspecified)	2	5	0	22*	-1
Cc1ccc(S(=O)(=O)NCCSc2nnnn2-c2cc(C)ccc2C)cc1	6	35*	-5	3	-5
Clc1ccc(-n2c(SCc3cccc4ccccc34)nnc2-c2ccccc2)cc1	6	x	x	x	-1
Cc1ccc(C(=O)NCCn2c(N)c(C#N)c3nc4ccccc4nc32)cc1	-2	28	-6	0	5
Cc1ccc(/C=C/C(=O)N2CCN(S(=O)(=O)c3c(C)c(C)cc(C)c3C)CC2)o1	16	-4	-2	43*	0
O=C(Nc1ccc(Cl)cc1)C1CCCN1S(=O)(=O)c1cccc2cccnc12 (stereo unspecified)	-7	x	x	x	-7
Cc1cc(N(CN2CCCC2=O)C(=O)c2ccc(OC(C)C)cc2)no1	-5	18	2	19*	-1
COc1ccc(S(=O)(=O)N2CCC(C(=O)NCCC(=O)NCc3ccncc3)CC2)cc1	-4	1	-7	-1	8
COc1ccccc1N1CCN(CCOc2c(OC)cccc2OC)CC1	-2	-6	-4	-2	8
Cc1ccc(NC(=S)NNC(=O)CSc2nnc(SCc3cccc4ccccc34)s2)cc1	-6	x	x	x	-6
CC(=O)Nc1c(S(=O)(=O)c2ccccc2)c2nc3ccccc3nc2n1Cc1ccccc1	6	1	1	2	2
O=C1c2sc3nc4n(c(=O)c3c2CCC1Br)CCCCC4 (stereo unspecified)	18	55*	-2	1	-2
CCOC(=O)NC1(Nc2ccc(C)cc2)Oc2ccccc2O1	37*	82*	-3	0	-8
O=C(NC1CC1c1ccccc1)N1CCC(c2nc3ccc(Cl)cc3[nH]2)CC1 (stereo unspecified)	2	x	x	x	5
Cc1ccc(N2C(=O)CC(N3CCN(c4ccc(F)cc4)CC3)C2=O)c(C)c1 (stereo unspecified)	7	5	0	5	-19
CN(C)c1ccc(C(=O)NN2C(=O)c3ccccc3C2=O)cc1	-5	7	2	1	13
COc1cc2[nH]c(C(=O)NN)c(N)c2cc1OC	x	39*	8	-3	x
Nc1nnc(SCC(=O)Nc2cccnc2Cl)s1	1	7	-6	1	12
O=S1(=O)c2c(cccc2N2CC[C@@H](O)C2)O[C@H]2CCN1C2	0	x	x	x	7
CCOc1cc(/C=C2\C(=O)N(c3ccc(C(N)=O)cc3)N=C2C)ccc1OC(=O)c1cccs1	x	73*	27*	-4	x
NC(=O)C1CCN(c2nc(-c3ccc(Oc4ccccc4)cc3)cs2)CC1	1	x	x	x	-1
SMILES	PRMT1 inh	GSTO1 inh	PAD4 inh	Fh CTSL1 inh	TDP2 inh
COc1ccc(CCC(=O)Nc2ccc3c(c2)OCO3)cc1OC	-3	35*	-4	-1	7
O=C(COC(=O)c1ccc([N+](=O)[O-])s1)NC(c1ccccc1)c1ccccc1	1	37*	-11	6	-6
Cc1cccn2c(=O)c3cc(C#N)c(=NC(=O)c4ccccc4)n(Cc4ccco4)c3nc12	24*	-10	2	7	-14
CCCCOCCCNC(=O)C[C@H]1C(=O)N(Cc2ccc(OC)cc2)C2=CCCC[C@@]21C(=O)OCC	-1	x	x	x	-1
CC(C)Cc1nnc(NC(=O)CSc2nc(N)cc(=O)[nH]2)s1	4	47*	0	-3	0
COC(=O)CCCC1=CC2=C(c3ccccc3)C(=O)C(C)(OC(=O)C3CCCC3)C(=O)C2=CN1c1ccccc1 (stereo unspecified)	1	35*	-8	2	16
COC(=O)c1ccc(C(=O)OC)c(NC(=O)CN(c2ccccc2)S(=O)(=O)N(C)C)c1	4	-10	3	37*	1
Cc1ccc(-c2nn(-c3ccccc3)cc2CO)o1	25*	1	-3	-3	8
Cc1cc(C)c(S(=O)(=O)NC2CC(C)(C)NC(C)(C)C2)cc1C	0	1	-4	4	-11
Cc1cccc(C(=O)N=c2c(C#N)cc3c(=O)n4cccc(C)c4nc3n2Cc2ccco2)c1	25*!	-4	3	3	-10
FC(F)(F)c1ccccc1C(C#Cc1ccccc1)NCc1ccc2c(c1)OCO2 (stereo unspecified)	0	x	x	x	-4
CCOC(=O)COn1c(=O)c(-c2ccc(C)cc2)[n+]([O-])c2ccccc21	2	9	-2	20*	22
COc1cc(/C=C(\C#N)C(=O)c2ccc(O)c(O)c2)cc(I)c1O	29*	45*	-32	3	12
COc1ccc(OC)c(S(=O)(=O)n2c(CN3CCOCC3)nc3ccccc32)c1	9	x	x	x	5
CCOC(=O)C(Cc1ccccc1)C1(C)Oc2ccccc2O1 (stereo unspecified)	-4	x	x	x	-9
CN(CCCOC(=O)c1cc2ccccc2o1)C1CN(Cc2cn(Cc3ccc([N+](=O)[O-])cc3)nn2)S(=O)(=O)C1 (stereo unspecified)	-1	x	x	x	-1
N#Cc1c(N)sc2c1CCCCCC2	21*	5	-4	-1	-1
CCCCCCCCN1C(=O)[C@@H](CC(=O)N2CCN(C(=O)c3ccco3)CC2)C[C@@]2(C(=O)OC)C1=C[C@H](C(C)C)O[C@@H]2C1CC1	3	x	x	x	-12
CCOC(=O)CC[C@@H]1CC[C@]2(CCCN(C(=O)c3ccccc3)C2)O1	-1	x	x	x	7
COC(=O)C1CSC(C(=O)OC)N1C(=O)Nc1ccccc1 (stereo unspecified)	24*	-6	5	0	6
COc1ccc(Cc2nnc(SCC(=O)c3ccc(OC)cc3)o2)cc1	0	37*	-1	1	5
Cc1ccc(-n2nc(C)c3c2OC(N)=C(C#N)C3c2ccoc2)cc1 (stereo unspecified)	4	36*	-11	1	9
N/C(CSc1ccc(Cl)cc1)=N\NC(=O)c1ccncc1	-7	3	-4	20*	-12
O=C(CS(=O)(=O)c1ccccc1)CS(=O)(=O)c1ccccc1	-2	x	x	x	3
CC(C)(C)CN1CCC(Oc2cccc(C(=O)N3CCNC(=O)C3(C)C)c2)CC1	-3	8	-2	19*	12

High-throughput results deposited in PubChem by The Scripps Research Institute Molecular Screening Center.
